The results in this text go back to ChEMBL document CHEMBL3425440, “ent-Kaurane Diterpenoids from Chinese Liverworts and Their Antitumor Activities through Michael Addition As Detected in Situ by a Fluorescence Probe” (J Med Chem, 2015).

Test [1] in a line: Cytotoxicity against human PC3 cells assessed as cell viability after 24 hrs by MTT assay. The class given is functional, cell-based. The conditions noted are these: PC-3, 24 h. Put shortly: (§1)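 Cells grown to about 50−70% confluence at 37 °C, 5% CO2, then exposed to compounds 24 h (DMSO vehicle control, cisplatin positive control). MTT (5 mg/mL stock) added for 4 h, formazan dissolved in DMSO, absorbance read at 570 nm. IC50 derived from percent viability; at least three independent experiments, mean ± SD.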
(Tetrazolium assays rely on reduction of a dye to a coloured formazan, in cell work by metabolically active cells.)

For the next test, the system named is DU-145. Kind of test: Cytotoxicity against human DU145 cells assessed as cell viability after 24 hrs by MTT assay. The test is classed as functional, cell-based. To be noted: DU-145, 24 h. The method in brief:
as §1

The next test relates to LNCaP. The experiment in a line: Cytotoxicity against human LNCAP cells assessed as cell viability after 24 hrs by MTT assay. The class given is functional, cell-based. The method in brief:
as §1

Test [2] in a line: Cytotoxicity against human RWPE1 cells assessed as cell viability after 24 hrs by MTT assay. The class given is cell-based. To be noted: RWPE-1, 24 h. Put shortly:
as §1

The subject of a further test is MDA-MB-231. Kind of test: Cytotoxicity against human MDA-MB-231 cells assessed as cell viability after 24 hrs by MTT assay. The class given is functional, cell-based. To be noted: MDA-MB-231, 24 h. Put shortly:
as §1

The test system of a further test is NCI-H1299. The experiment in a line: Cytotoxicity against human NCI-H1299 cells assessed as cell viability after 24 hrs by MTT assay. The test is classed as functional, cell-based. To be noted: NCI-H1299, 24 h. The method in brief:
as §1

Test [3] in a line: Cytotoxicity against human SKOV3 cells assessed as cell viability after 24 hrs by MTT assay. The test is classed as functional, cell-based. To be noted: SK-OV-3, 24 h. The method in brief: as §1
Another test deals with LoVo. Kind of test: Cytotoxicity against human LoVo cells assessed as cell viability after 24 hrs by MTT assay. The class given is functional, cell-based. Put shortly: as §1
Test [4] in a line: Cytotoxicity against human T24 cells assessed as cell viability after 24 hrs by MTT assay. The class given is functional, cell-based. To be noted: T-24, 24 h. The method in brief:
as §1

Another test has as its system K562. Kind of test: Cytotoxicity against human K562 cells assessed as cell viability after 24 hrs by MTT assay. The test is classed as functional, cell-based. The conditions noted are these: K562, 24 h. The method in brief:
as §1

Test [5] is described as follows: Cytotoxicity against human HL60 cells assessed as cell viability after 24 hrs by MTT assay. The class given is functional, cell-based. To be noted: HL-60, 24 h. The method in brief: as §1
A short description of test [6]: Cytotoxicity against human SH-SY5Y cells assessed as cell viability after 24 hrs by MTT assay. The class given is functional, cell-based. The method in brief:
as §1

A short description of test [7]: Cytotoxicity against human A172 cells assessed as cell viability after 24 hrs by MTT assay. The test is classed as functional, cell-based. To be noted: A 172, 24 h. Put shortly:
as §1

Test [8] can be described thus: Cytotoxicity against human Saos2 cells assessed as cell viability after 24 hrs by MTT assay. The class given is functional, cell-based. The conditions noted are these: SAOS-2, 24 h. Put shortly: as §1

One may read the IC50 as the concentration at which inhibition is half-maximal.

`C=C1[C@@H]2C[C@H](O)[C@H]3[C@]4(C)CCCC(C)(C)[C@H]4CC[C@]3(C2)[C@@H]1O`: the IC50 (in test [1]; in the test with DU-145; with LNCaP; in [2]; in the test with MDA-MB-231; with NCI-H1299) was above 50 µM each time. In addition, the IC50 (in test [3]; with LoVo; in [4]; in the test on K562; in test [5]; in test [6]) was above 50 µM in each case. In addition, the IC50 in test [7] and in test [8] was above 50 µM throughout.
For the compound `C[C@@H]1C(=O)[C@H]2C[C@]1(O)CC1=C2[C@]2(C)CCC[C@](C)(CO)[C@H]2CC1`, the IC50 (in test [1]; in the test on DU-145; in the test on LNCaP; in test [2]; with MDA-MB-231; in the test on NCI-H1299) was above 50 µM in each case. Moreover, the IC50 (in test [3]; in the test on LoVo; in test [4]; in the test on K562; in test [5]; in [6]) was above 50 µM each time. In addition, the IC50 in test [7] and in test [8] was above 50 µM throughout.
Turning to `C=C1C(=O)[C@@]23CC[C@@H]4C(C)(C)CCC[C@@]4(C)[C@@H]2[C@@H](O)C[C@@H]1C3`, the IC50 in test [1] came to 1.9 µM; in the test with DU-145, 4.5 µM; with LNCaP, 2.5 µM; in test [2] it was 5.2 µM; with MDA-MB-231, 4.8 µM; with NCI-H1299, 2.6 µM. Besides, the half-maximal inhibitory concentration (IC50) was found to be 1.7 µM in [3]; 1.4 µM in the test with LoVo; 2.1 µM in test [4]; 1.5 µM with K562; 0.9 µM in test [5]; 0.7 µM in test [6]. The IC50 in test [7] worked out at 3.2 µM; in [8], 1.4 µM.
On to `CC1=C[C@]23C[C@H]1CC[C@H]2[C@@]1(C)[C@H](C[C@H]3O)C(C)(C)CC[C@@H]1O`, for which the IC50 (in [1]; in the test on DU-145; with LNCaP; in test [2]; in the test with MDA-MB-231; in the test with NCI-H1299) was above 50 µM in each case. The IC50 (in test [3]; in the test with LoVo; in test [4]; with K562; in test [5]; in test [6]) was above 50 µM throughout. For the same compound, the IC50 in [7] and in test [8] was above 50 µM each time.
For the compound `C=C1[C@@H]2CC(=O)[C@H]3[C@]4(C)CCCC(C)(C)[C@H]4C[C@@H](O)[C@]3(C2)[C@@H]1O`, the IC50 (in test [1]; in the test with DU-145; in the test on LNCaP; in [2]; in the test on MDA-MB-231; with NCI-H1299) was above 50 µM each time. Besides, the IC50 (in test [3]; in the test with LoVo; in test [4]; in the test with K562; in test [5]; in test [6]) was above 50 µM throughout. Besides, the IC50 in test [7] and in [8] was above 50 µM in each case.
As to `C=C1C(=O)[C@@]23CC[C@@H]4C(C)(C)CCC[C@@]4(C)C2=CC[C@]1(O)C3`, the IC50 in [1] was determined as 3.2 µM; in the test on DU-145, 5.5 µM; in the test with LNCaP it was 3.2 µM; in [2], 6.2 µM; in the test on MDA-MB-231 it was 4.2 µM; in the test on NCI-H1299, 2.4 µM. The IC50 in test [3] turned out to be 1.8 µM; in the test with LoVo, 1.8 µM; in test [4], 1.7 µM; in the test with K562, 1.9 µM; in [5], 1 µM; in test [6] it was 1.2 µM. Moreover, the IC50 in test [7] was determined as 3.8 µM; in test [8], 1.3 µM.
As to `C[C@H]1C(=O)[C@@]23CC[C@@H]4C(C)(C)[C@H](O)CC[C@@]4(C)[C@@H]2[C@@H](O)C[C@@H]1C3`, the IC50 (in test [1]; with DU-145; with LNCaP; in test [2]; with MDA-MB-231; in the test with NCI-H1299) was above 50 µM in each case. The IC50 (in test [3]; in the test on LoVo; in [4]; in the test with K562; in test [5]; in [6]) was above 50 µM each time. The IC50 in test [7] and in test [8] was above 50 µM each time.
For the compound `C=C1[C@@H]2CC[C@H]3[C@]4(C)CCCC(C)(C)[C@H]4C[C@@H](O)[C@]3(C2)[C@H]1O`, the IC50 (in test [1]; in the test on DU-145; with LNCaP; in [2]; with MDA-MB-231; with NCI-H1299) was above 50 µM each time. Moreover, the half-maximal inhibitory concentration (IC50) (in [3]; with LoVo; in test [4]; in the test with K562; in [5]; in test [6]) was above 50 µM throughout. Further, the half-maximal inhibitory concentration (IC50) in [7] and in [8] was above 50 µM each time.
As for `C=C1C(=O)[C@H]2C[C@@H]1CC1=C2[C@]2(C)CCC[C@](C)(CO)[C@H]2CC1`, the IC50 (in test [1]; with DU-145; in the test on LNCaP; in test [2]; in the test on MDA-MB-231; with NCI-H1299) was above 50 µM throughout. The IC50 was above 50 µM in test [3]; 35.2 µM in the test on LoVo; 49.1 µM in [4]; 41.7 µM in the test on K562; 23.6 µM in test [5]; 33.8 µM in test [6]. Also, the values for the IC50 in [7] and in [8] were above 50 µM and 35.5 µM, respectively.
As to `C=C1[C@@H]2CC(=O)[C@H]3[C@]4(C)CCCC(C)(C)[C@H]4CC[C@]3(C2)[C@@H]1O`, the IC50 (in test [1]; with DU-145; in the test with LNCaP; in test [2]; in the test on MDA-MB-231; in the test on NCI-H1299) was above 50 µM throughout. Also, the IC50 (in test [3]; with LoVo; in [4]; in the test on K562; in test [5]; in test [6]) was above 50 µM throughout. Further, the IC50 in [7] and in test [8] was above 50 µM throughout.
For `C[C@@H]1C(=O)[C@@]23CC[C@@H]4C(C)(C)CCC[C@@]4(C)[C@@H]2[C@@H](O)C[C@@H]1C3`, the IC50 (in [1]; in the test with DU-145; in the test with LNCaP; in test [2]; in the test with MDA-MB-231; in the test on NCI-H1299) was above 50 µM each time. For the same compound, the IC50 (in test [3]; in the test on LoVo; in test [4]; in the test on K562; in test [5]; in test [6]) was above 50 µM throughout. Besides, the 50% inhibitory concentration (IC50) in test [7] and in test [8] was above 50 µM each time.
`C=C1[C@@H]2CC[C@H]3[C@]4(C)CCCC(C)(C)[C@H]4CC[C@]3(C2)[C@@H]1O`: the IC50 (in [1]; with DU-145; with LNCaP; in test [2]; in the test on MDA-MB-231; in the test on NCI-H1299) was above 50 µM throughout. Besides, the IC50 (in [3]; with LoVo; in [4]; with K562; in test [5]; in test [6]) was above 50 µM in each case. Moreover, the IC50 in test [7] and in [8] was above 50 µM each time.
As for `C=C1[C@@H]2CC[C@H]3[C@]4(C)CCC[C@@](C)(CO)[C@H]4CC[C@]3(C2)[C@@H]1O`, the IC50 (in [1]; in the test on DU-145; with LNCaP; in test [2]; with MDA-MB-231; in the test with NCI-H1299) was above 50 µM each time. The IC50 (in test [3]; in the test with LoVo; in [4]; with K562; in [5]; in test [6]) was above 50 µM throughout. The IC50 in [7] and in test [8] was above 50 µM throughout.
With `C=C1C(O)[C@@]23CC[C@H]4[C@@](C)(CCC[C@@]4(C)C(=O)O)[C@@H]2CC[C@]1(O)C3` (stereo partly specified), the IC50 (in test [1]; in the test on DU-145; with LNCaP; in test [2]; with MDA-MB-231; in the test with NCI-H1299) was above 50 µM throughout. Besides, the half-inhibitory concentration (IC50) (in test [3]; in the test with LoVo; in test [4]; with K562; in test [5]; in test [6]) was above 50 µM throughout. For the same compound, the IC50 in [7] and in [8] was above 50 µM in each case.
